Our source for the Activity and residual activity values is ChEMBL document CHEMBL1133943, “N-hydroxyl derivatives of guanidine based drugs as enzymatic NO donors” (Bioorg Med Chem Lett, 2001).

Holding throughout (format): functional
For experiment [1], the target named is Nitric oxide synthase, inducible (Homo sapiens) (UniProt P35228). The experiment can be described thus: NO releasing ability of compound measured through formation of nitrite using iNOS (nitric oxide synthases). In outline: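 Purified iNOS (0.5 unit) incubated with 1 mM substrate in 50 mM HEPES pH 7.4 with 100 µM NADPH, 4 µM FAD, 4 µM FMN, 6 µM BH4, 400 µM DTT, SOD, catalase and 1 mM magnesium acetate; shaken at 37 °C. Quenched with ethanol for ≥1 h at room temperature, then Griess reagent; A548 converted via NaNO2 calibration in enzyme-free mixtures.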

For experiment [2], the target named is Nitric oxide synthase 1 (Rattus norvegicus) (UniProt P29476). Description: NO releasing ability of compound measured through formation of nitrite using nNOS (nitric oxide synthases). An outline of the steps:
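Purified nNOS (0.5 unit) incubated with 1 mM substrate in 50 mM HEPES pH 7.4, 500 µL final volume. Mix held 100 µM NADPH, 4 µM FAD, 4 µM FMN, 6 µM BH4, 400 µM DTT, SOD, catalase, 1 mM CaCl2 and 10 µg/mL CaM; shaken at 37 °C. Ethanol quench, then Griess nitrite read at 548 nm against NaNO2 calibration without enzyme. L-arginine as control.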

The nature of experiment [3]: Effect of incubation conditions on the formation of NO2 from the oxidation of compound in the presence of BH4. In outline: (§1)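 Base NOS reaction varied by component: 1 mM substrate, 50 mM HEPES pH 7.4, 100 µM NADPH, 4 µM FAD, 4 µM FMN, 6 µM BH4, 400 µM DTT, SOD, catalase, 0.5 unit NOS, shaken at 37 °C for the indicated time. Nitrite determined by Griess reaction after ethanol quench, absorbance 548 nm, with NaNO2 calibration curves lacking enzyme.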

Experiment [4] can be described thus: Effect of incubation conditions on the formation of NO2 from the oxidation of compound in the presence of NADPH. An outline of the steps:
as §1

The nature of experiment [5]: Effect of incubation conditions on the formation of NO2 from the oxidation of compound in the presence of NO2-L-Arg. In outline:
as §1

The nature of experiment [6]: Effect of incubation conditions on the formation of NO2 from the oxidation of compound in the presence of complete system. In outline: as §1
Experiment [7] is described as follows: Effect of incubation conditions on the formation of NO2 from the oxidation of compound in the presence of nNOS. An outline of the steps: as §1
Experiment [8] deals with Nitric oxide synthase 1 (Homo sapiens) (UniProt P29475). The experiment can be described thus: NO releasing ability of compound measured through formation of nitrite using neuronal nitric oxide synthase. An outline of the steps:
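Incubation with nNOS (0.5 unit) in 50 mM HEPES pH 7.4 at 37 °C, shaken. Mixture: 1 mM substrate, 100 µM NADPH, 4 µM FAD, 4 µM FMN, 6 µM BH4, 400 µM DTT, 100 units SOD, 50 units catalase, 1 mM CaCl2, 10 µg/mL calmodulin. Quenched with ethanol, ≥1 h at room temperature, then Griess reagent, A548. Nitrite is quantified against NaNO2 standards made in enzyme-free mixtures. L-arginine is the reference substrate.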

A value given as a limit tells only on which side of the number the result lay.

Nitric oxide synthase 1 (Rattus norvegicus), sequence (P29476 whole entry): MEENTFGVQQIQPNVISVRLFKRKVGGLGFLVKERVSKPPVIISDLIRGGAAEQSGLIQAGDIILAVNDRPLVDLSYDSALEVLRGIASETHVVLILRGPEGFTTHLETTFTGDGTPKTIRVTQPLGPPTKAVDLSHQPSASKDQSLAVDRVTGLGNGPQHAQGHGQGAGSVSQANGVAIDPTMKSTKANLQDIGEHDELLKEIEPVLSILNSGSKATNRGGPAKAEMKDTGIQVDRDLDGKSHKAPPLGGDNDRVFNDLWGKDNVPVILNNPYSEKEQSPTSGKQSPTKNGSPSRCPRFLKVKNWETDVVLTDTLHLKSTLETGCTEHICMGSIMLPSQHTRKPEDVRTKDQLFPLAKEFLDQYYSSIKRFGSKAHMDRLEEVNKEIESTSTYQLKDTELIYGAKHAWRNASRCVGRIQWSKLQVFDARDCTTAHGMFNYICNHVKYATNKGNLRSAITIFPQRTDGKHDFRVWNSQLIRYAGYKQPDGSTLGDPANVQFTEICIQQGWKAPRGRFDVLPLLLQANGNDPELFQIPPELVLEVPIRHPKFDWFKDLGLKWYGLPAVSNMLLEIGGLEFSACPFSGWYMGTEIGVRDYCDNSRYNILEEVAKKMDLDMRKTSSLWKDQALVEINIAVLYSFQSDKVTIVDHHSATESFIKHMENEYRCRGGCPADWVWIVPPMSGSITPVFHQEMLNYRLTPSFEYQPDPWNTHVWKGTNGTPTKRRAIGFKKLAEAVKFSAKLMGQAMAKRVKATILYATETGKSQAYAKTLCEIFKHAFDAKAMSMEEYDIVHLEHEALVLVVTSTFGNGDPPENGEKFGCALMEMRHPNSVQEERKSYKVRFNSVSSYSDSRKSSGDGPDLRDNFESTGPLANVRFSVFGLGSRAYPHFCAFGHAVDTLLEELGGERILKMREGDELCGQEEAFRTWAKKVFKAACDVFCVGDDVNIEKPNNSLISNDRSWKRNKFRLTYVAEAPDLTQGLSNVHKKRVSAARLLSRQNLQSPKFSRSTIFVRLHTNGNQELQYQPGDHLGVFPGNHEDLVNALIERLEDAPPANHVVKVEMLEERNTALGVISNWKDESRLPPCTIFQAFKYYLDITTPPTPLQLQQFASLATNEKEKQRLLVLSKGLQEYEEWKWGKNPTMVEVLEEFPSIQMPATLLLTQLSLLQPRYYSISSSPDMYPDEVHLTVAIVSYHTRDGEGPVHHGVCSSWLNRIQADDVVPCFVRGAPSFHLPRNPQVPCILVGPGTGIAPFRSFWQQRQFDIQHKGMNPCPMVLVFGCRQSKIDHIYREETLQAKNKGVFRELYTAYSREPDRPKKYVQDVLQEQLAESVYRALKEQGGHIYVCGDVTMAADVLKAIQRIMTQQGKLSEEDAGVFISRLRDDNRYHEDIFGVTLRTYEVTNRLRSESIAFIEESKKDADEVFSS
Nitric oxide synthase, inducible (Homo sapiens), sequence (P35228 whole entry): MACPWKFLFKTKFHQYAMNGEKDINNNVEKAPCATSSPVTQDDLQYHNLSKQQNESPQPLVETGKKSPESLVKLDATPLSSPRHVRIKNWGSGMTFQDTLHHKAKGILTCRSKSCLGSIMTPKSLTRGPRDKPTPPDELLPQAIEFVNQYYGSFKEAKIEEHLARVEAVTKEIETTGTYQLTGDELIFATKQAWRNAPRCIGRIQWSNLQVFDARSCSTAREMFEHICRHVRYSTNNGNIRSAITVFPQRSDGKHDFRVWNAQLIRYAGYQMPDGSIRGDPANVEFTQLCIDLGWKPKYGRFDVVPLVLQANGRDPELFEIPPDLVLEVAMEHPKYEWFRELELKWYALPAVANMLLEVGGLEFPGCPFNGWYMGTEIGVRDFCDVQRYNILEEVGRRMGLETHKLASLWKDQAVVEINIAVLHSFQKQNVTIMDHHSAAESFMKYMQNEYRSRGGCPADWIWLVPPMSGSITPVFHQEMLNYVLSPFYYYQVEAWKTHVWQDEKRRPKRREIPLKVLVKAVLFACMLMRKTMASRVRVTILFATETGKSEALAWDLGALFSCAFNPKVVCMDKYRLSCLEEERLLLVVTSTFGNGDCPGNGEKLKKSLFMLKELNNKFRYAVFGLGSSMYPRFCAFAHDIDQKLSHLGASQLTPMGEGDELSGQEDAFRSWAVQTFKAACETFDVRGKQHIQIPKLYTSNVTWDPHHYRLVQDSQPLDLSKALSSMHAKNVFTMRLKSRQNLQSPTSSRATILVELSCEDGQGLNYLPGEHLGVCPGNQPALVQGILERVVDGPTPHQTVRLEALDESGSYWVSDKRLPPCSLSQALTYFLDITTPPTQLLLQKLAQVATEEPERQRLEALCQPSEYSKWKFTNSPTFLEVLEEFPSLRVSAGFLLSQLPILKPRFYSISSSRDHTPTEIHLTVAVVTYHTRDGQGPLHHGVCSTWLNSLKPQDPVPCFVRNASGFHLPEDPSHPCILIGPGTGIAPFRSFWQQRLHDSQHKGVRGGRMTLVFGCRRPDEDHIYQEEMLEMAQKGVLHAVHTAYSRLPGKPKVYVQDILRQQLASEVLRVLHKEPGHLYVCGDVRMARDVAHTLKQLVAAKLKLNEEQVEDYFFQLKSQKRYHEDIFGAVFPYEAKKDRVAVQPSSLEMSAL
Nitric oxide synthase 1 (Homo sapiens), sequence (P29475 whole entry): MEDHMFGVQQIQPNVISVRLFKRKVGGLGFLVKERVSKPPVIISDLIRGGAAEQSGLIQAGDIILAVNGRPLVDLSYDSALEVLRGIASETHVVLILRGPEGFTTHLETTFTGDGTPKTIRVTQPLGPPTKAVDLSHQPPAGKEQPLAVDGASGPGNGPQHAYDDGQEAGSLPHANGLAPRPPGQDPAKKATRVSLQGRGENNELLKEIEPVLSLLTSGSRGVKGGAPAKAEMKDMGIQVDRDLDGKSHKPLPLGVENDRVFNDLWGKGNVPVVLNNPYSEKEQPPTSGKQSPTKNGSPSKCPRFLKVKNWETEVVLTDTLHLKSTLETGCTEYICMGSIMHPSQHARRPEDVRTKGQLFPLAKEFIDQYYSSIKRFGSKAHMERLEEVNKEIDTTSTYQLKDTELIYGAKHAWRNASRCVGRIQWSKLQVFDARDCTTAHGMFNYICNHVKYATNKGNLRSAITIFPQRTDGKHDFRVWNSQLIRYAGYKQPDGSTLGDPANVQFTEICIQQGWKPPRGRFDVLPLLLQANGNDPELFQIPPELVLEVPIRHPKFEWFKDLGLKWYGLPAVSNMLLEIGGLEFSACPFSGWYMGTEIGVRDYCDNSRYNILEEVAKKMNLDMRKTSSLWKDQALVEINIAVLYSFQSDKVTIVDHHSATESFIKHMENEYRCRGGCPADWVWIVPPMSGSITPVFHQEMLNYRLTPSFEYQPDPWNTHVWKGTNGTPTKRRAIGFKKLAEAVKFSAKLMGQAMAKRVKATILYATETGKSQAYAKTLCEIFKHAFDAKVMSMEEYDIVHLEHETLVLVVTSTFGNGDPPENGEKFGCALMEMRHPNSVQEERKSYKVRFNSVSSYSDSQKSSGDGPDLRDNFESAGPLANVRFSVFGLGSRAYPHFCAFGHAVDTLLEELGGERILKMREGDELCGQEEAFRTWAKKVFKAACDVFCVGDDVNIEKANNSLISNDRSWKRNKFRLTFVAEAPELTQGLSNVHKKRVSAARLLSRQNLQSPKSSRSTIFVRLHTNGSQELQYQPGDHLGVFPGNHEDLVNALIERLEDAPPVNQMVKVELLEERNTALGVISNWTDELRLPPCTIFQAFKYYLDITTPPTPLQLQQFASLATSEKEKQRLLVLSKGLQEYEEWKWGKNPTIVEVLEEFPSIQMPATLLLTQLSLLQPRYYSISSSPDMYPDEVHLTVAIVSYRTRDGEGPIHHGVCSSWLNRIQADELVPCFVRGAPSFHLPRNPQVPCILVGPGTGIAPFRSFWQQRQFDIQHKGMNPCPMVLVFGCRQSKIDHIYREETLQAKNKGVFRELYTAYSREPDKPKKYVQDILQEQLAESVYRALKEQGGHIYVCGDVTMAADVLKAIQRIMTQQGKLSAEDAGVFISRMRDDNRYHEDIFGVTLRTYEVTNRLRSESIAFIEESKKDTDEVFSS

On to `N/C(=N/CC1COC2(CCCCC2)O1)NO` (stereo not drawn), for which the Activity in experiment [1] amounted to 1.6 µM; in experiment [2], 1.2 µM. Also, the residual activity in experiment [3] is 30%; in experiment [4] it was 18%; in experiment [5], 50%; in experiment [6], 100%; in experiment [7], less than 2%.

Regarding `N=C(N)NCCN1CCCCCCC1`, the Activity in experiment [1] and in experiment [2] was less than 0.1 µM throughout.

As for `N=C(N)NCC1COC2(CCCCC2)O1` (stereo not drawn), the Activity in experiment [1] and in experiment [2] was less than 0.1 µM in each case.

For the molecule `N/C(=N\O)NCCN1CCCCCCC1`, the Activity came to 0.2 µM in experiment [1] and 0.3 µM in experiment [2].

Consider `N=C(N)NCCC[C@H](N)C(=O)O`, for which the Activity in experiment [8] was 14.5 µM.

Regarding `N=C(N)NCC1COc2ccccc2O1` (stereo not drawn), the Activity in experiment [1] and in experiment [2] was less than 0.1 µM in each case.

Turning to `N/C(=N/CC1COc2ccccc2O1)NO` (stereo not drawn), the Activity in experiment [1] amounted to 0.9 µM; in experiment [2] it was 0.8 µM.

As a reminder, the residual activity is what remains of the control signal, in per cent.
